This note sets out measurements from ChEMBL document CHEMBL5712911, “A homogeneous bioluminescent immunoassay to probe cellular signaling pathway regulation” (Commun Biol, 2020).

The nature of the series: Effect on total IkappaBalpha level in human MCF7 cells measured after 4 hrs by NanoBiT cell-based immunoassay. Conditions: mcf7, 4 h. In kind it is toxicity. In outline:
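MCF-7 cells (50,000/well) held overnight at 37 °C, 5% CO2 without serum, then given a compound titration for 4 h. Lysed 20 min in buffer with 0.1% digitonin and protease/phosphatase inhibitors; mouse and rabbit anti-IκBα primaries plus NanoBiT-labelled anti-mouse/anti-rabbit secondaries added, 90 min at 23 °C; Nano-Glo substrate; luminescence read. Means ± S.E.M., n = 3 technical replicates.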

In the case of `C[C@]12CC[C@@H]3c4ccc(O)cc4C[C@@H](CCCCCCCCC[S+]([O-])CCCC(F)(F)C(F)(F)F)[C@H]3[C@@H]1CC[C@@H]2O` (stereo partly specified) [FULVESTRANT], the Activity result was “Non-Toxic”.
